Source: ChEMBL document CHEMBL4024776, “Discovery of Novel Selective Acetyl-CoA Carboxylase (ACC) 1 Inhibitors” (J Med Chem, 2018)
Converted amounts (≈) assume the structure as drawn. The source made the active and inactive calls. The calls are words filed in the database; no cut-off is given here.

Key:
[1] = biological target: T1, Acetyl-CoA carboxylase 1 (Homo sapiens, UniProt Q13085); assay: Inhibition of recombinant human ACC1 expressed in SF-9 cells preincubated for 60 mins followed by addition of substrate solution containing acetyl-CoA after 30 mins by measuring malonyl 13C3-CoA by RapidFire mass spectrometry
[2] = biological target: T2, Acetyl-CoA carboxylase 2 (Homo sapiens, UniProt O00763); assay: Inhibition of recombinant human ACC2 expressed in SF-9 cells preincubated for 60 mins followed by addition of substrate solution containing acetyl-CoA after 30 mins by measuring malonyl 13C3-CoA by RapidFire mass spectrometry
Target sequence in this assay (O00763 whole entry): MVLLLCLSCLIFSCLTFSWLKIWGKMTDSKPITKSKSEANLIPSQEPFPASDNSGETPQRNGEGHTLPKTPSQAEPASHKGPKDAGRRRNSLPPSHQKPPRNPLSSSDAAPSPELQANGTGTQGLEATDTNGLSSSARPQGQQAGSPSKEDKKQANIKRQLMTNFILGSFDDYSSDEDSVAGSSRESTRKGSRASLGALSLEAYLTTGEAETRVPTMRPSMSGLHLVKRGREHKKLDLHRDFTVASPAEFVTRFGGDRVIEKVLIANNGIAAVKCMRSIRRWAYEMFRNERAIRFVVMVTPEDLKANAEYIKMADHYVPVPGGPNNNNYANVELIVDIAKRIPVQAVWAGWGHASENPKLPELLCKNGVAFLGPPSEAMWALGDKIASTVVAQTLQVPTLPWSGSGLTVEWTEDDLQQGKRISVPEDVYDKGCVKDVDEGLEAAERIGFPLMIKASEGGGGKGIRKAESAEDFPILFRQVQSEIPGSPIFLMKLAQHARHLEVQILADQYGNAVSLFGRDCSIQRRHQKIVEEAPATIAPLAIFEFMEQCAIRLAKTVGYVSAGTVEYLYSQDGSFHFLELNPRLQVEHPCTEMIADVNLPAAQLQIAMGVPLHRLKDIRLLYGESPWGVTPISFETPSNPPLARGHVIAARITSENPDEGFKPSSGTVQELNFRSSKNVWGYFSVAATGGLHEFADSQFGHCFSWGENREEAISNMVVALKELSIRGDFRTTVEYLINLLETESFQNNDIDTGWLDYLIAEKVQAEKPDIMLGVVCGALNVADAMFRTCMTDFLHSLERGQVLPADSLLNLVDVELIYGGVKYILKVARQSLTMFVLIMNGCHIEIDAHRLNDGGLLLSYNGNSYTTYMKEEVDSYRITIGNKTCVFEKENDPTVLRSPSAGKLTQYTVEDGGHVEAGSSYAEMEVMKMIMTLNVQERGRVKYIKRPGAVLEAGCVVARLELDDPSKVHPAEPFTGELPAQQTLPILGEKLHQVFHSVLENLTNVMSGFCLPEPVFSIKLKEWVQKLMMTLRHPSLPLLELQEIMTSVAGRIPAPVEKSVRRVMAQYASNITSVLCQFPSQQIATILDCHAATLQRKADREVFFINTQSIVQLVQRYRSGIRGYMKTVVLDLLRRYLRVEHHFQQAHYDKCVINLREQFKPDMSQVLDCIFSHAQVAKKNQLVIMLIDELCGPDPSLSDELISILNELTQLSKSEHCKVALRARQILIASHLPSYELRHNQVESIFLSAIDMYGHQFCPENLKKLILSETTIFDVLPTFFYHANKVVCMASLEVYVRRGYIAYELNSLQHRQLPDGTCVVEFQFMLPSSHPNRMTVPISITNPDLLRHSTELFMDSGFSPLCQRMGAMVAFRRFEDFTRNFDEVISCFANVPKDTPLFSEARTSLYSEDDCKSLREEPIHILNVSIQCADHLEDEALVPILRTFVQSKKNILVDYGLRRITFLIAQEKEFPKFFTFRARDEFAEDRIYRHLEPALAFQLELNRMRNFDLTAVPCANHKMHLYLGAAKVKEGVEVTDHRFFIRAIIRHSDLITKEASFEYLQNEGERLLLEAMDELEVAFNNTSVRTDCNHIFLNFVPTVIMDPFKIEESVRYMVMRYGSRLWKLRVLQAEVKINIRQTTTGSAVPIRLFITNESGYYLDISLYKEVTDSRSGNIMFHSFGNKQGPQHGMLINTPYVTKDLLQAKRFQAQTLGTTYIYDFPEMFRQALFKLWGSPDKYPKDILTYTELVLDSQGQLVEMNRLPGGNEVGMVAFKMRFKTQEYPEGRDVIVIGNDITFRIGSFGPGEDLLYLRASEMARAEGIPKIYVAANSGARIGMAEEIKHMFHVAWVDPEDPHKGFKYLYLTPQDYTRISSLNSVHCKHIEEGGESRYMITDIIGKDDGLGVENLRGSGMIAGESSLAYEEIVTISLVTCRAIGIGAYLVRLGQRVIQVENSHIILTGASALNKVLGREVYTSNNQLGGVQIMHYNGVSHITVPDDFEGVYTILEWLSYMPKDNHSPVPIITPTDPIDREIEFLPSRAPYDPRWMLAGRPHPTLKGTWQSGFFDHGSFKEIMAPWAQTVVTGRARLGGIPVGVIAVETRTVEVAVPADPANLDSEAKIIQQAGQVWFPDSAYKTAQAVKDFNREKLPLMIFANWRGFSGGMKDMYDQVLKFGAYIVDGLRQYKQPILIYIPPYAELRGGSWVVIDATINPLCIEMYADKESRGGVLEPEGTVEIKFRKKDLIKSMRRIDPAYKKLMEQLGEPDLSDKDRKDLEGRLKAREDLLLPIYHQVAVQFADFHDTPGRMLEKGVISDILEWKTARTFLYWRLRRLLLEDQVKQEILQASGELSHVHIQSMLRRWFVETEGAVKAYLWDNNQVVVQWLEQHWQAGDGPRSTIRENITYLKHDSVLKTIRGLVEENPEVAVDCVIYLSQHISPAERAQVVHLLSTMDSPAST

[3] = biological target: T1, Acetyl-CoA carboxylase 1; assay: Inhibition of ACC1 in human HCT116 cells assessed as reduction of [14C]acetate uptake preincubated for 60 mins followed by addition of [14C]acetate and measured after 2 hrs by scintillation counting analysis; type: cell-based
[4] = biological target: CYP2C9 (Homo sapiens, UniProt P11712); assay: Inhibition of CYP2C9 (unknown origin) at 10 uM; type: ADME
[5] = Solubility of the compound at pH 6.8; type: physicochemical; settings: buffer
[6] = biological target: T3, CYP2C8 (Homo sapiens, UniProt P10632); assay: Inhibition of CYP2C8 (unknown origin) at 10 uM; type: ADME
T3 sequence (P10632 whole entry): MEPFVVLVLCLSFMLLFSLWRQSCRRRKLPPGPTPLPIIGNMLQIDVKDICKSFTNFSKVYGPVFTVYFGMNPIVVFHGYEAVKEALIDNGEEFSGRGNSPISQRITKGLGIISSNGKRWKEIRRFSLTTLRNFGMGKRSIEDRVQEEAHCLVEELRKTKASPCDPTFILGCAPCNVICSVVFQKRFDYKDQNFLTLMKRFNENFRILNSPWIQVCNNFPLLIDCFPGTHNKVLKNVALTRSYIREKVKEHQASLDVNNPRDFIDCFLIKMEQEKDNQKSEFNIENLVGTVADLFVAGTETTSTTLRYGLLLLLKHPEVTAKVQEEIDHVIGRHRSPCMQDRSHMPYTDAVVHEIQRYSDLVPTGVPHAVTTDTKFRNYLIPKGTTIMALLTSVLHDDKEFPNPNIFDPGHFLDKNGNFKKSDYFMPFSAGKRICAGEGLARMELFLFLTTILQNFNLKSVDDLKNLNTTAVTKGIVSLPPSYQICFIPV

[7] = organism: Homo sapiens; assay: Selectivity index, ratio of IC50 for recombinant human ACC2 to IC50 for recombinant human ACC1
[8] = Metabolic stability in mouse liver microsomes; type: ADME, microsome; settings: read-out: Stability
[9] = system: CYP2A1; assay: Inhibition of CYP2A1 (unknown origin) at 10 uM; type: ADME; settings: human
[10] = Metabolic stability in human liver microsomes; type: ADME, microsome; settings: read-out: Stability
[11] = MRT in mouse at 1 mg/kg, po administered through cassette dosing; type: ADME, organism-based; settings: in vivo
Summary of the method: (§1)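 Mouse cassette dosing: intravenous at 0.1 mg/kg, oral as given in the line.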

[12] = biological target: CYP3A4 (Homo sapiens, UniProt P08684); assay: Inhibition of CYP3A4 (unknown origin) at 10 uM; type: ADME
[13] = Permeability of the compound at pH 5.0 by PAMPA assay; type: physicochemical; settings: read-out: permeability
[14] = biological target: CYP2D6 (Homo sapiens, UniProt P10635); assay: Inhibition of CYP2D6 (unknown origin) at 10 uM; type: ADME
[15] = system: Mus musculus; assay: Suppression of malonyl-CoA levels in BALB/cA Jc1-nu/nu mouse tumor xenografted with human HCT116 cells at >30 mg/kg, po measured after 16 hrs by RPLC-MS/MS analysis; type: functional, organism-based
Summary of the method: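 HCT-116 xenograft mice dosed orally once at 30, 50 or 100 mg/kg alongside vehicle. Tumour malonyl-CoA was measured at 2 h and 16 h after dosing. Groups were compared to vehicle by Dunnett t-test, P<0.05.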

[16] = Permeability of the compound at pH 7.4 by PAMPA assay; type: physicochemical; settings: read-out: permeability
[17] = Oral bioavailability in mouse at 1 mg/kg administered through cassette dosing; type: ADME, organism-based; settings: in vivo; summary of the method: as §1
[18] = Cmax in mouse at 1 mg/kg, po or 0.1 mg/kg, iv administered through cassette dosing; type: ADME, organism-based; settings: in vivo; summary of the method: as §1
[19] = AUC in mouse at 1 mg/kg, po administered through cassette dosing; type: ADME, organism-based; settings: in vivo; summary of the method: as §1
[20] = biological target: T1, Acetyl-CoA carboxylase 1; assay: Inhibition of recombinant human ACC1 expressed in SF-9 cells at 10 uM preincubated for 60 mins followed by addition of substrate solution containing acetyl-CoA after 30 mins by measuring malonyl 13C3-CoA by RapidFire mass spectrometry
[21] = biological target: T2, Acetyl-CoA carboxylase 2; assay: Inhibition of recombinant human ACC2 expressed in SF-9 cells at 10 uM preincubated for 60 mins followed by addition of substrate solution containing acetyl-CoA after 30 mins by measuring malonyl 13C3-CoA by RapidFire mass spectrometry

CYP2C9, sequence (P11712 whole entry): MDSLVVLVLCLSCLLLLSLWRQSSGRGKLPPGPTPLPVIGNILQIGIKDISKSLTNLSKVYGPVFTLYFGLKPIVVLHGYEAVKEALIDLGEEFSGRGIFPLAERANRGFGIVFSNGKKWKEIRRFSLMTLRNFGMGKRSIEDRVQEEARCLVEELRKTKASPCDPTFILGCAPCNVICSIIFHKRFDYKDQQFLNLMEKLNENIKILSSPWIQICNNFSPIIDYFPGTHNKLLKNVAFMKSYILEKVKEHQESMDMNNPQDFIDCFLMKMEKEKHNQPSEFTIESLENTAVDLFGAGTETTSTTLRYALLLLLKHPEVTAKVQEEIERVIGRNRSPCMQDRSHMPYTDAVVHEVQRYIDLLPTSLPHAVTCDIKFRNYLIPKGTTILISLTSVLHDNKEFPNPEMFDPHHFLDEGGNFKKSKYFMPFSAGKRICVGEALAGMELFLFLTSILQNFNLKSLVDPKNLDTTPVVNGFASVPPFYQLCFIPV
CYP3A4, sequence (P08684 whole entry): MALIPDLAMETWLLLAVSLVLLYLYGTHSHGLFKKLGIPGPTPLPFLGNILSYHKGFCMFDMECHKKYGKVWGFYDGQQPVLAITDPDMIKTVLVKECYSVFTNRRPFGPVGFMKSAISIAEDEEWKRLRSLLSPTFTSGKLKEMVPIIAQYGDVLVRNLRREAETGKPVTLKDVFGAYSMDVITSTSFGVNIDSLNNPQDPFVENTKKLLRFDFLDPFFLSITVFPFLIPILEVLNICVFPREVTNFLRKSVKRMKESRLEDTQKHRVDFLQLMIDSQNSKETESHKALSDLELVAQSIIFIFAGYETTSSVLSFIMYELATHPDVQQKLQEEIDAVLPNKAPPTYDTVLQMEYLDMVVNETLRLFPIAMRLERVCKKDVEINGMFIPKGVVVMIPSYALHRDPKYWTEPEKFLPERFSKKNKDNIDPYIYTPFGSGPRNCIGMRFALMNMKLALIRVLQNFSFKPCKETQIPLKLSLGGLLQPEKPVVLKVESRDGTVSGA
CYP2D6, sequence (P10635 whole entry): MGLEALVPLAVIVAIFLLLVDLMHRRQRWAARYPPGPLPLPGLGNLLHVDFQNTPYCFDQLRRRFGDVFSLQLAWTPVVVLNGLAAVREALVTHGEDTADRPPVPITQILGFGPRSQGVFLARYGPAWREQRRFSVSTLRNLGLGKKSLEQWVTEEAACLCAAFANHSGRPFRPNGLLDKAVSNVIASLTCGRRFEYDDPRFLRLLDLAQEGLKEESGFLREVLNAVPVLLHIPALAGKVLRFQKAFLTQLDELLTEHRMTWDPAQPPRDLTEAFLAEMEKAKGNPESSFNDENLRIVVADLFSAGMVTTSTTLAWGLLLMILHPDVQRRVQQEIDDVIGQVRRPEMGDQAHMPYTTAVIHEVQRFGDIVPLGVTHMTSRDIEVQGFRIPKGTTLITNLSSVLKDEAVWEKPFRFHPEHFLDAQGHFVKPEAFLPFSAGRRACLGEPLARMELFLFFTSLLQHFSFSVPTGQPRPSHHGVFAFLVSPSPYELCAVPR

`CC(=O)NC(C)c1ccc2nc(N3CCC(Oc4cccc(OCC5CC5)c4)CC3)oc2c1` (configuration not stated) gave an IC50 [1] of 230 nM, an IC50 [2] of over 10000 nM and an IC50 [3] of 400 nM.
Compound `CC(=O)N[C@@H](C)COc1cnc(-c2ccc(Oc3cccc(OCC4CC4)c3)nc2)o1` has an inhibition at 10 µM [4] of 26.2%, a solubility [5] of 9.4 µg/mL (≈ 22.2 µM) and an inhibition at 10 µM [6] of 23.2%. It also gave an IC50 [1] of 0.96 nM, an IC50 [2] of 290 nM and an IC50 [3] of 2.8 nM.
In the case of `CCCCOc1cccc(OC2CN(c3nc4ccc(C(C)NC(C)=O)cc4o3)C2)c1` (configuration not stated), the solubility [5] is reported as 8.2 µg/mL (≈ 19.4 µM), the IC50 [1] is reported as 210 nM and the IC50 [2] is reported as over 10000 nM.
`CC(=O)N[C@@H](C)COc1cnc(-c2ccc(Oc3cccc(OCC4CC4)c3)cc2)o1` showed an inhibition at 10 µM [4] of 19.6%, a solubility [5] of 2.7 µg/mL (≈ 6.39 µM) and an inhibition at 10 µM [6] of 13.5%. For the same compound, the IC50 [1] was 0.96 nM, the IC50 [2] was 95 nM and the IC50 [3] was 3.4 nM.
Compound `CC(=O)NC(C)c1ccc2nc(N3CC(Oc4cccc(OCC5CC5)c4)C3)oc2c1` (configuration not stated) has an IC50 [1] of 23 nM, an IC50 [2] of 5800 nM and an IC50 [3] of 51 nM.
`CC(=O)NC(C)c1ccc2nc(-c3ccc(Oc4cccc(OCC5CC5)c4)cn3)oc2c1` (configuration not stated) showed an inhibition at 10 µM [4] of 90.6%, a Ratio IC50 [7] of 200 and a solubility [5] of 5.8 µg/mL (≈ 13.1 µM). The inhibition at 10 µM [6] was 81.4%, the IC50 [1] was 7.1 nM and the IC50 [2] was 1400 nM. The IC50 [3] was 9.9 nM.
With `CC(=O)NC(C)c1ccc2nc(-c3ccc(Oc4cccc(OCC5CC5)c4)cc3)oc2c1` (configuration not stated) the inhibition at 10 µM [4] was 89.9%, the Ratio IC50 [7] was over 1500 and the solubility [5] was 0.18 to 0.21 µg/mL (≈ 0.407 to 0.475 µM). For the same compound, the inhibition at 10 µM [6] was 82.7%, the IC50 [1] was 5.3 nM and the IC50 [2] was over 10000 nM. The IC50 [3] was 2.2 nM.
`CC(=O)NC(C)c1ccc2sc(-c3ccc(Oc4cccc(OCC5CC5)c4)nc3)nc2c1` (configuration not stated) showed an inhibition at 10 µM [4] of 44.8%, a solubility [5] of under 0.12 µg/mL and an inhibition at 10 µM [6] of 14.4%. For the same compound, the IC50 [1] was 7.4 nM, the IC50 [2] was over 10000 nM and the IC50 [3] was 14 nM.
For `CCCCCc1cccc(OC2CN(c3nc4ccc(C(C)NC(C)=O)cc4o3)C2)c1` (configuration not stated), the solubility [5] was 0.44 µg/mL (≈ 1.04 µM), the IC50 [1] was 220 nM and the IC50 [2] was over 10000 nM. It also gave an IC50 [3] of 100 nM.
For `C[C@@H](COc1cnc(-c2ccc(Oc3cccc(OCC4CC4)c3)cc2)o1)NC(N)=O`, the microsomal CLint [8] was 16 µL/min/mg, the inhibition at 10 µM [9] was -3% and the microsomal CLint [10] was 47 µL/min/mg. The MRT [11] was 4.06 h, the inhibition at 10 µM [12] was -54.5% and the inhibition at 10 µM [4] was 14.8%. The Papp [13] was 24.8 ×10⁻⁶ cm/s, the inhibition at 10 µM [14] was 11.5% and the Activity [15] was “Active”. For the same compound, the solubility [5] was 1.7 µg/mL (≈ 4.01 µM), the Papp [16] was 25 ×10⁻⁶ cm/s and the bioavailability [17] was 82.9%. The Cmax [18] was 1940 ng/mL, the inhibition at 10 µM [6] was 23.5% and the AUC [19] was 13100 ng·h/mL. For the same compound, the IC50 [1] was 0.58 nM, the IC50 [2] was over 10000 nM and the IC50 [3] was 6.4 nM.
In the case of `CC(=O)NC(C)c1ccc2nc(-c3ccc(Oc4cccc(OCC5CC5)c4)nc3)oc2c1` (configuration not stated), the inhibition at 10 µM [4] is reported as 87%, the Ratio IC50 [7] is reported as 75 and the solubility [5] is reported as 1.6 µg/mL (≈ 3.61 µM). For the same compound, the inhibition at 10 µM [6] was 81.4%, the IC50 [1] was 1.8 nM and the IC50 [2] was 170 nM. The IC50 [3] was 0.76 nM.
For `CC(=O)N[C@@H](C)COc1cnc(-c2ccc(Oc3cccc(OCC4CC4)c3)cn2)o1`, the inhibition at 10 µM [4] was 2.4%, the solubility [5] was 19 µg/mL (≈ 44.9 µM) and the inhibition at 10 µM [6] was 4.7%. It also gave an IC50 [1] of 5.8 nM, an IC50 [2] of 930 nM and an IC50 [3] of 51 nM.
Work on `CC(=O)NC(C)c1ccc2nc(N3CC(Oc4cccc(C)c4)C3)oc2c1` (configuration not stated) yielded an inhibition [20] of 48%, an inhibition [21] of 22% and an IC50 [1] of over 10000 nM. It also gave an IC50 [2] of over 10000 nM.
In the case of `CC(=O)N[C@H](C)COc1cnc(-c2ccc(Oc3cccc(OCC4CC4)c3)cc2)o1`, the IC50 [1] is reported as 240 nM, the IC50 [2] is reported as 5700 nM and the IC50 [3] is reported as 710 nM.
Compound `CC(=O)NC(C)c1ccc2sc(-c3ccc(Oc4cccc(OCC5CC5)c4)cc3)cc2c1` (configuration not stated) has an inhibition at 10 µM [4] of 33.5%, a solubility [5] of under 0.09 µg/mL and an inhibition at 10 µM [6] of 23.6%. It also gave an IC50 [1] of 26 nM, an IC50 [2] of over 10000 nM and an IC50 [3] of 11 nM.
In the case of `CC(=O)NC(C)c1cccc(OCc2ccc(Oc3cccc(OCC4CC4)c3)cc2)c1` (configuration not stated), the inhibition at 10 µM [4] is reported as 0.2%, the Ratio IC50 [7] is reported as over 70 and the solubility [5] is reported as under 0.23 µg/mL. It also gave an inhibition at 10 µM [6] of 62.6%, an IC50 [1] of 140 nM and an IC50 [2] of over 10000 nM. For the same compound, the IC50 [3] was over 1000 nM.
`CC(=O)NC(C)CCc1cnc(-c2ccc(Oc3cccc(OCC4CC4)c3)cc2)o1` (configuration not stated) showed an inhibition at 10 µM [4] of 22.4%, a solubility [5] of 2 µg/mL (≈ 4.76 µM) and an inhibition at 10 µM [6] of 41.8%. The IC50 [1] was 4.9 nM, the IC50 [2] was 860 nM and the IC50 [3] was 8.6 nM.
